SENP8 block-1: inhibitors of human SENP8 protease; recombinant SENP8, Nedd8 substrate fluorescence; inhibition, % at 20 µM; 360,000 tested, 0.64% active; AID 602440; in the data active = inhibition mostly above about 40%, no sharp cut-off; inactive = mostly below about 27%
Target sequence (Q96LD8 whole entry, looked up): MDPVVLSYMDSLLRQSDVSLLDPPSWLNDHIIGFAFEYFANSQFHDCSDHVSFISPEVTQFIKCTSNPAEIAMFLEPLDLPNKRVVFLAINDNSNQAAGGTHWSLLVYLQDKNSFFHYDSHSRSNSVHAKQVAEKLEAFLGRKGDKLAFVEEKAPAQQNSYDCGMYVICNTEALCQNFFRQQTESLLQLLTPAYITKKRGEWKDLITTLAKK
SENP1 FRET inh: blocks the human SENP1 SUMO protease catalytic domain. Q9P0U3. recombinant SENP1 catalytic domain, CyPet-SUMO1-YPet FRET cleavage. inhibition, % at 10 µM. 360,000 tested, 0.21% active. AID 624204;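 active = inhibition at least 30% at 10 µM, raw YFP signal under a set limit, fluorescence ratio 0.5 to 1.5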;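 note: 0% = enzyme with DMSO and 100% = no enzyme wells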
Target sequence (Q9P0U3 419-644 limits assumed): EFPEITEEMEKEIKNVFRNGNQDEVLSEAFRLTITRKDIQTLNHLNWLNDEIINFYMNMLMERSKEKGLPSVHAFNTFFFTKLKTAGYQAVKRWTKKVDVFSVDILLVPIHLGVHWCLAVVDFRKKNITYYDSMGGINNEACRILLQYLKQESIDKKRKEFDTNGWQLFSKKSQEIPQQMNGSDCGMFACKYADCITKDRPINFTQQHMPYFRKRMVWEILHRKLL
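system = hSENP1 catalytic domain, recombinant | reagent = SFCypet-SUMO1-SFYpet substrate at 25 nM | doses = one dose per compound, 10 µM, 0.5% DMSO | incubation = enzyme reaction for 50 min at room temperature, dark | measured by = FRET, CFP and YFP emission | controls = no-enzyme low, enzyme-DMSO high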
SENP7 block: blocks the human protease SENP7; 330,000 tested, 1.5% active; inhibition, % at 5 µM; Q9BQF6; recombinant SENP7, Z-RLRGG-aminoluciferin luminescence, 40 min; AID 434973;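 active = inhibition above about 50% at the single test dose, limit read from the data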;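 note: plate controls were DMSO with enzyme for no effect and no enzyme buffer wells for full effect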
SENP6 inh: blocks the human protease SENP6; Q9GZR1; Recombinant SENP6 catalytic domain, aminoluciferin luminescence; inhibition, % at 10 µM; 330,000 tested, 1.8% active; AID 2599;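 active = inhibition above about 50% at the single tested dose, limit read from the data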;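 note: plate controls were DMSO wells with enzyme for no effect and DMSO wells lacking enzyme for full effect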
SENP8 block-2: inhibitors of human SENP8 protease. inhibition, % at 10 µM. 330,000 tested, 1.2% active. purified SENP8, Z-RLRGG-aminoluciferin cleavage, luminescence; in the data active = inhibition above about 50%
SENP8 confirm: confirmation of human SENP8 protease inhibitors; shares compounds with SENP7 block; Recombinant SENP8, Z-RLRGG-aminoluciferin luminescence, 60 min; inhibition, % at 12.5 µM; 6,200 tested, 40% active;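 active = mean inhibition across replicates above about 50%, limit read from the data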
SENP6 conf: confirmation of human SENP6 protease inhibitors. recombinant SENP6, Z-RLRGG-aminoluciferin luminescence. 6,200 tested, 58% active. inhibition, % at 12.5 µM. shares compounds with SENP7 block
SENP7 confirm: human SENP7 inhibition, confirmed; shares compounds with SENP7 block; recombinant SENP7, Z-RLRGG-aminoluciferin luminescence, 40 min; inhibition, % at 12.5 µM; 6,200 tested, 69% active
Casp3 select: selectivity test for SENP inhibitors: human caspase-3 inhibition | shares compounds with SENP7 block | purified caspase-3, Z-DEVD-aminoluciferin luminescence, 60 min | inhibition, % at 12.5 µM | 6,200 tested, 60% active | AID 488918;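 active = mean inhibition above about 50%, limit read from the data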;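 note: plate controls were enzyme with DMSO for no effect and wells without caspase-3 for full effect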
Target sequence (P42574 28-227 limits assumed): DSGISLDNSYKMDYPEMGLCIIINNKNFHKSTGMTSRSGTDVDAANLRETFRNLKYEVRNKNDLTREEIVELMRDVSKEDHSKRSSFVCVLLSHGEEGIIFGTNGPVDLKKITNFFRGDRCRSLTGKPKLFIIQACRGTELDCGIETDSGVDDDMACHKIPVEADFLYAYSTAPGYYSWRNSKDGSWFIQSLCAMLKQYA
Luc interf: counter-screen for SENP inhibitors: luminescence interference. shares compounds with SENP7 block. Pre-incubated SENP8/Z-RLRGG-aminoluciferin, luciferase luminescence interference. inhibition, % at 12.5 µM. 6,200 tested, 39% active;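 active = mean inhibition above about 50% when retested at one dose, limit read from the data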;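 note: plate controls were DMSO wells with completed reaction for no effect and substrate without enzyme for full effect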
* = called active by the depositor; · = not tested or not shown. An excerpt weighted towards active compounds, which were near 2.5% of everything screened.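 Rule for the calls, unless noted: active = mean inhibition above about 50% in the one-dose retest (limit read from the data); inactive = the rest.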

SMILES	SENP8 block-1	SENP1 FRET inh	SENP7 block	SENP6 inh	SENP8 block-2	SENP8 confirm	SENP6 conf	SENP7 confirm	Casp3 select	Luc interf
Cc1ccc(-c2nc(Nc3ccccc3)n[nH]2)cc1	-114.4	0.6	50.9*	50.6*	14.0	16.0	35.1	72.8*	21.9	25.3
CC(=O)N1CCN(S(=O)(=O)c2cccc(C(=O)OCc3ccc(C(C)(C)C)cc3)c2)CC1	12.7	3.0	2.3	2.4	-2.9	·	·	·	·	·
CC(=O)c1ccc(S(=O)(=O)N2CCN(C(=O)CSC(=S)N3CCCC3)CC2)cc1	-17.3	-1.2	-3.1	-10.4	0.4	·	·	·	·	·
Cc1ccc(S(=O)(=O)/N=C2\C=C(Nc3cccc(C(=O)O)c3)C(=O)c3ccccc32)c(C)c1	80.7*	-0.5	55.4*	95.0*	93.7*	60.2*	97.1*	47.5	19.2	0.3
CCc1sc(C(=O)Nc2cccnc2)cc1Br	13.5	2.6	78.8*	83.7*	59.8*	0.0	66.8*	91.4*	63.6*	71.7*
Cc1oc(-c2ccc3c(c2)OCCO3)cc1C(=O)NCC(=O)O	-14.3	-2.2	-6.1	80.6*	80.9*	11.2	93.4*	97.7*	80.7*	90.9*
O=C(/C=C/Nc1ccccc1)c1ccc(Oc2ncccn2)cc1	-294.5	-73.8	82.1*	76.2*	64.7*	28.7	58.2*	59.2*	82.4*	13.8
CCOC(=O)c1ccc(NC(=O)N2CCc3ccccc32)cc1	17.2	2.0	95.6*	91.0*	76.7*	-12.7	80.8*	95.2*	76.5*	22.6
COc1ccc2c(n1)Sc1nc3ccccc3nc1N2	10.7	-21.8	·	·	·	·	·	·	·	·
CC(=O)Oc1ccc(/C=C2/Oc3ccccc3C2=O)cc1	-85.5	-38.0	78.3*	87.2*	83.1*	39.5	61.4*	44.3	70.8*	32.6
CCCCN1C=CC(=C2C(=O)c3ccccc3C2=O)C=C1	11.7	22.7	78.1*	91.6*	89.1*	-2.3	92.1*	100.3*	95.3*	40.7
O=C(c1ccccc1)c1coc2c1C(=O)c1ccccc1C2=O	52.4*	3.7	17.7	84.9*	33.3	22.7	74.9*	48.0	14.1	14.8
O=C(Nc1ccncc1)c1ccccc1F	10.6	2.5	7.8	-10.4	-5.2	·	·	·	·	·
Cc1cc(NC(=O)c2cc(-c3ccccc3)on2)no1	1.1	1.4	10.6	-22.1	-3.1	·	·	·	·	·
CC(=O)NC1C(=O)N=C(SC(C)C(=O)Nc2cccc(Cl)c2)NC1=O (centres undefined)	12.9	1.3	-1.9	8.4	-5.0	·	·	·	·	·
CC(=O)C(Sc1ccc2nnc(-c3ccc(F)cc3)n2n1)C(C)=O	-16.5	0.6	-2.5	-0.6	3.6	·	·	·	·	·
COc1ccc(C(=O)NCC(=O)N/N=C/c2ccco2)cc1OC	14.4	-1.3	-6.6	101.2*	-10.5	7.3	6.9	13.8	7.1	6.9
Oc1cccc2ccc(/C=C/c3ccccc3Cl)nc12	-35.7	2.2	83.5*	98.9*	88.3*	83.0*	90.1*	67.0*	85.5*	32.6
Cc1ccc2nc(NC(=O)CCCC(=O)O)sc2c1	3.8	1.9	57.9*	55.3*	54.2*	3.4	16.5	26.8	17.5	6.7
C/C(=N\OC(=O)c1ccc(F)cc1)c1nccs1	9.1	3.8	83.8*	74.4*	35.0	22.3	24.6	50.4*	56.3*	20.6
Cc1cccc(NC(=O)c2ccc3c(c2)OCCO3)c1	8.7	1.8	92.1*	86.4*	84.8*	7.2	92.6*	101.0*	93.8*	90.1*
Cc1cc(=O)n2[nH]c(-c3ccccc3)cc2n1	-73.9	0.0	5.9	12.0	-12.3	·	·	·	·	·
Cc1ccc(N=Nc2c(C)[nH]n(C(N)=S)c2=O)cc1C	57.3*	4.4	78.2*	89.6*	77.8*	61.2*	54.3*	67.2*	73.2*	15.9
CCCNS(=O)(=O)c1ccc(NC(=O)c2ccccn2)cc1	15.9	1.1	57.1*	69.3*	41.5	35.6	34.7	78.8*	75.8*	58.3*
CCCN1CC(O)=C(C#N)C1=O	-1.2	0.4	1.2	6.7	-5.1	·	·	·	·	·
SMILES	SENP8 block-1	SENP1 FRET inh	SENP7 block	SENP6 inh	SENP8 block-2	SENP8 confirm	SENP6 conf	SENP7 confirm	Casp3 select	Luc interf
CC(=O)Nc1ccc2oc(-c3cc(F)c(F)cc3Cl)nc2c1	-290.9	-0.8	67.2*	-4.8	40.0	20.6	20.6	9.5	39.1	25.1
O=C(Nc1ccc(C(=O)N2CCCC2)cc1)c1ccccc1F	5.1	3.8	76.6*	69.4*	57.6*	66.1*	68.0*	91.3*	93.3*	78.0*
CC(C)(C)c1ccc(C(=O)OCC(=O)N2CCC(c3ccccc3)=N2)cc1	10.2	0.6	-11.8	3.9	0.5	·	·	·	·	·
CC(C)(C)c1ccc(-c2nc3cc(N)ccc3o2)cc1	-432.9	-23.8	78.2*	82.8*	73.6*	42.0	84.1*	94.6*	48.5	77.4*
COc1ccc(NC(=O)c2cc(-c3cc(Cl)ccc3OC)n[nH]2)cc1OC	22.0	1.2	·	·	·	·	·	·	·	·
COc1ccc(-c2c(C(F)(F)F)[nH]n3c(=O)cc(-c4ccccc4)nc23)cc1	-419.3	-52.4	7.7	-5.7	-6.4	·	·	·	·	·
CCOC(=O)C1CC(=NO)c2ccc(OC)c(OC)c2C1 (centres undefined)	-45.2	-8.7	·	·	·	·	·	·	·	·
Cc1cc2cc(C=C(C#N)C#N)c(Cl)nc2cc1C	-12.2	-16.1	-6.8	-27.2	-19.2	·	·	·	·	·
O=C(/C=C/c1cccs1)Nc1ccncc1	8.8	1.0	18.6	26.7	10.0	·	·	·	·	·
CC(=O)NS(=O)(=O)c1ccc(NC(=O)c2ccccn2)cc1	12.1	-0.9	2.4	-14.5	1.7	·	·	·	·	·
Cc1ccc(NC(=S)c2nc3ccccc3[nH]2)cc1	17.2	2.3	55.3*	78.9*	56.9*	71.0*	78.4*	94.9*	60.5*	41.9
O=C(Nc1ccc(O)cc1C(=O)O)c1ccc2c(c1)C(=O)N(Cc1ccco1)C2=O	17.9	4.4	-2.2	-10.8	0.2	·	·	·	·	·
O=C(O)COn1c(-c2ccccc2)nc2ccc([N+](=O)[O-])cc21	4.0	4.5	88.1*	82.1*	70.2*	1.3	0.5	33.3	52.9*	55.8*
COc1ccc(S(=O)(=O)N2CCN(C(=O)c3ccccc3Cc3ccccc3)CC2)cc1OC	5.2	0.8	·	·	·	·	·	·	·	·
Cc1noc(C)c1-c1csc(N2CCC(C(N)=O)CC2)n1	14.8	2.7	9.4	21.6	-7.9	·	·	·	·	·

Bioassay records (PubChem)
